# Reference: PubChem BioAssay
# Active and inactive are the calls of the source.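 The calls were made as follows: active = mean duplicate activation above the buffer control mean plus 5 SD of those controls; inactive = the rest.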
# Target: Potassium voltage-gated channel subfamily E member 1 (Homo sapiens) + Potassium voltage-gated channel subfamily KQT member 1 (Homo sapiens) (UniProt P15382+P51787)
# Experiment: KCNQ1-E1 channel activation – thallium flux, CHO-K1 KCNQ1/E1 cells, selectivity assay for KCNQ1 potentiator project, confirmation (AID 493186)
# Settings: FluxOR thallium flux, at 10 µM
# How it was run: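 Test system: CHO-K1 cells with KCNQ1/E1; dosing: one test concentration; signal: FluxOR Tl+ flux fluorescence, kinetic read; incubation: 90-min dye loading then 20-min compound exposure, both at room temperature; read-out basis: percent of R-L3 effect over buffer; replication: duplicate wells per compound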
# Chain of Potassium voltage-gated channel subfamily E member 1 (Homo sapiens) + Potassium voltage-gated channel subfamily KQT member 1 (Homo sapiens) (P51787 whole entry, looked up): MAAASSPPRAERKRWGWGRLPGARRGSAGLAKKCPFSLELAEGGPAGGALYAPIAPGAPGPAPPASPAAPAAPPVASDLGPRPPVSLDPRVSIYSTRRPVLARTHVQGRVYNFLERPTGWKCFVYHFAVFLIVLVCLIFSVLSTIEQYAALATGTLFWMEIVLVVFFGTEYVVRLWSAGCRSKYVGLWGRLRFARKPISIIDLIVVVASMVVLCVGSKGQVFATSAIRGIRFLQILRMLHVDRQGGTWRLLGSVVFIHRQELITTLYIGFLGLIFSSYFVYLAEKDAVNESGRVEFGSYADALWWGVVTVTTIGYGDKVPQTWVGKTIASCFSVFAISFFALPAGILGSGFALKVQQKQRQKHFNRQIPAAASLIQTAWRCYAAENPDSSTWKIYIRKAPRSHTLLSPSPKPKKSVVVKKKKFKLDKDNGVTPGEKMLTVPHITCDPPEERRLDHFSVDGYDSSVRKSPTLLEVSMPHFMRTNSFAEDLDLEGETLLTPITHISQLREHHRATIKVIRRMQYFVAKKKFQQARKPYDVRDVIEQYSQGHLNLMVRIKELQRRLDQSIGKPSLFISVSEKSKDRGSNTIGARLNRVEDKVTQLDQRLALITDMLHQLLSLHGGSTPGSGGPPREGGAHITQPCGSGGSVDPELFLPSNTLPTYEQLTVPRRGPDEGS
row,SMILES,outcome
1,Cc1ccc2cc(/C=N/NC(=O)CN3CCCCC3)c(Cl)nc2c1,inactive
2,CSCC(C)N1CCC(n2nccc2NC(=O)CCOc2ccccc2)CC1 (stereo unspecified),inactive
3,CCOc1cccc2sc(NC(=O)c3ccc(Br)s3)nc12,inactive
4,CNCC/C=C1/c2ccccc2CSc2ccccc21,inactive
5,CCCc1cc(=O)[nH]c(SCC(=O)Nc2ccc(Br)cc2Br)n1,inactive
6,O=C(NC(=S)Nc1cccc(Cl)c1)c1cncc(Br)c1,inactive
7,CCC(C)NC(=O)Cn1c(-c2ccccc2)cc(C(C)=O)c1C (stereo unspecified),inactive
8,COc1cccc(-c2nc(=S)c3c(o2)CCCC3)c1,inactive
9,CN(C)CCCN(C(=O)CCOc1ccccc1)c1nc2c(F)cccc2s1,inactive
10,CCNc1nc(NCC)nc(C(=O)OCCO)n1,inactive
11,O=C1C(=O)N(CCCc2ccccc2)c2ccccc21,inactive
12,Cc1ccc(NC(=O)Nc2ccc3c(c2)CCC3)cc1,inactive
13,COc1ccc(-c2csc(N(CCCN(C)C)C(=O)c3ccccc3C)n2)cc1,inactive
14,Cc1cccc(OCc2n[nH]c(=S)n2C2CCCCC2)c1,inactive
15,O=C(COc1ccccc1Cl)NC(=S)N1CCc2ccccc21,inactive
16,COc1ccccc1C(=O)NNC(=O)C(=O)NC(C)C,inactive
17,COc1cccc(NC(=S)N/N=C2/CCCCc3ccccc32)c1,inactive
18,CN1CCN(c2ccc(S(=O)(=O)N3CCCCC3)cc2NC(=O)COc2cccc(Cl)c2)CC1,inactive
19,CCCC(=O)n1nc(-c2ccc(C)cc2)nc1NCc1ccco1,inactive
20,CCCn1c(SCC(=O)Nc2ccccc2C(=O)OC)nc2c1c(=O)n(C)c(=O)n2C,inactive
21,Cc1c(-c2nc(-c3ccncc3)no2)cccc1[N+](=O)[O-],inactive
